Screens (PubChem BioAssay)
The list is not random: actives were taken first. Their share in the collection is about 4.7%.
RGS4 pot = potentiators or activators of RGS4; B-score at 10 µM; AID 463111; hit rate 0.92% among 310,000; HEK293 M3R/inducible RGS4, carbachol calcium flux Fluo4; active compounds read low;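 active means B-score of the integrated calcium signal more than 4 SD below the library mean, with starting fluorescence not abnormally high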;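 further: negative B-score means reduced calcium response which marks RGS4 activation or potentiation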
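test system = HEK293 cells with stable M3R and inducible RGS4 | schedule = recording 10 s baseline at 1 Hz, 100 s post-agonist | technique = Fluo4-AM (2 µM) calcium-flux fluorescence, kinetic read | measure = Agonist-evoked peak-minus-minimum fluorescence over baseline, integrated ratio, B score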
KCC2 mod = modulates chloride dependent transport by human KCC2; Q9H2X9; KCC2 cells, thallium flux FluoZin-2 fluorescence; B-score of Tl+ flux slope (higher = more flux/activation; lower = inhibition) at 10 µM; hit rate 2.2% among 190,000; AID 1456;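 active means thallium flux slope and its plate-corrected score both differing from the plate sample mean at a set confidence after two filtering rounds, in either direction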;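 further: slope of fluorescence scaled to starting intensity during 10 to 20 s after thallium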
MrgX1 antagonist = antagonists of human MrgX1 receptor | AID 588676 | B-score at 10 µM | Q96LB2 | hit rate 1.3% among 310,000 | MRGX1-HEK293 calcium flux, Fluo-4, BAM8-22 antagonism; active compounds read low;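 active means calcium-response B-score plate-corrected more than 3 library SD below zero, starting fluorescence within 5 deviations, no agonist response on first addition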;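 further: peak minus trough fluorescence over baseline after final BAM8-22 challenge near maximal dose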
Target sequence (Q96LB2 whole entry, looked up): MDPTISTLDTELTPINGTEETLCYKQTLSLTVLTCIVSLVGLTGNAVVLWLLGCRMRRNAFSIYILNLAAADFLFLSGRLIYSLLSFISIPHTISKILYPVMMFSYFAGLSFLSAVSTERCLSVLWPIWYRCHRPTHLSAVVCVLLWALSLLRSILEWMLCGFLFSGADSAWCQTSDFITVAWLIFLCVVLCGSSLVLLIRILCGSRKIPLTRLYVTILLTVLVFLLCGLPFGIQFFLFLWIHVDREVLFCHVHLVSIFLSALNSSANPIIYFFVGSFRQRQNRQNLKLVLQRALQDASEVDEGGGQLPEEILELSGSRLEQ
MrgX1 agonist = activates human MrgX1 receptor signaling | MrgX1-HEK293 cells, Fluo-4 calcium fluorescence, agonist mode; active compounds read high | hit rate 0.44% among 310,000 | B-score at 10 µM | AID 588627 | Q96LB2;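 active means calcium response B-score plate-corrected fluorescence ratio at least 3 library SD, with starting fluorescence B-score inside 5 SD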
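Material: HEK293 cells stably expressing human MrgX1 receptor | Quantity: 15,000 cells per well | Times: Cells plated overnight, dye loaded 0.5 h 37 °C, 0.5 h room temperature | Measured by: Kinetic Fluo-4 NW fluorescence of intracellular calcium | Control set: Positive and negative controls per plate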
MrgX1 PAM = allosterically activates human MrgX1 receptor signaling | B-score at 10 µM | hit rate 0.63% among 310,000 | AID 588675 | MrgX1-HEK293, Fluo-4 calcium flux, FDSS; active compounds read high | Q96LB2;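 active means plate-corrected calcium response at least 3 library SD above typical, normal starting fluorescence, not activating the receptor alone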;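 further: compound read alongside a low EC10 to EC30 dose of BAM8-22 agonist; peak minus trough fluorescence over baseline measured at the second addition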
RGS4 inh = human RGS4 inhibition; P49798; HEK293 M3R/RGS4 inducible, Fluo-4 calcium flux; active compounds read high; triggered by carbachol at its EC20; hit rate 0.45% among 310,000; B-score at 10 µM; AID 463165;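 active means B-score, a plate-corrected calcium signal, over three deviations above library mean, with baseline fluorescence within five deviations of library mean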;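 further: RGS4 expression induced by doxycycline in cells with stable M3 receptor; B-score is computed from the integrated fluorescence ratio over baseline after carbachol; higher B-score means a larger calcium signal and so more RGS4 inhibition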
Target sequence (P49798 whole entry, looked up): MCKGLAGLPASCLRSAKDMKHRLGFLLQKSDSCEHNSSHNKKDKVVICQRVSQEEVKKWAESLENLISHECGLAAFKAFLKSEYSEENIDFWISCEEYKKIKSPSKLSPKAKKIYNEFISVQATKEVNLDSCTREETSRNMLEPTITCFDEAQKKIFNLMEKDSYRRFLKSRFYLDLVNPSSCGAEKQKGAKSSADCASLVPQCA
Each line names hits and unclear results; the compound was inactive in the other large screens.

Cc1c(C(=O)NCCC2=CCCCC2)oc2ccc(S(=O)(=O)N3CCC4(CC3)OCCO4)cc12	RGS4 pot -8.02
c1ccc(-c2cn3nc(-c4ccccc4)c(-c4ccccc4)nc3n2)cc1	none (no result: KCC2 mod)
COc1ccccc1C1C([N+](=O)[O-])=CC([N+](=O)[O-])=CN1C (centres undefined)	none
C#CCOCCOCCOCCNc1nc(N2CCN(C(=O)CCCCCCCCCCNC(=O)[C@H](CO)n3cc(CCCCCN)nn3)CC2)nc(N2CCN(C(=O)CCCCCCCCCCNC(=O)[C@H](CCCN=C(N)N)n3cc(C[C@@H](C)CC)nn3)CC2)n1	MrgX1 agonist 70.4 (no result: RGS4 pot, KCC2 mod, RGS4 inh)
CCC1(c2ccccc2)NC(=O)N(CC(=O)Nc2ccccc2C(=O)NC2CC2)C1=O (centres undefined)	none (no result: KCC2 mod)
O=C(COc1ccc(S(=O)(=O)NCc2ccccc2)cc1)NCc1cccnc1	none (no result: KCC2 mod, MrgX1 antagonist, MrgX1 agonist, MrgX1 PAM)
Cc1c(C(=O)NCc2ccccc2)oc2ccc(S(=O)(=O)N3CCC4(CC3)OCCO4)cc12	none
CN1C(=O)/C(=C/c2ccccc2Cl)Sc2ccc(C(=O)NCc3cccnc3)cc21	none
Cc1nc2nc(-c3cccs3)cn2nc1C	RGS4 pot -7.03
CCN(C1CCCCC1)S(=O)(=O)c1cc2c3c(c1)CCN3C(=O)CC2	none (no result: KCC2 mod)
O=C1CC(c2ccccc2)CC(O)=C1C=NCc1ccccc1 (centres undefined)	none
C[C@@H](C(=O)N1CCNCC1)n1cc(CCCN=C(N)N)nn1	KCC2 mod 2.03
Cc1ccc(-c2n[nH]c(=S)n2/N=C/c2cccs2)cc1	KCC2 mod 18
CCn1c2ccccc2c2cc(/C=N/n3cnnc3)ccc21	none
COc1ccc(N(C(=O)c2cccnc2)S(=O)(=O)c2cccc([N+](=O)[O-])c2)cc1	MrgX1 PAM 6.7
Cc1cc2ncn(C(=O)c3c(-c4ccccc4)noc3C)c2cc1C	none
Cc1cccc(N=C2C(=O)Nc3c(Cl)cccc32)c1	MrgX1 agonist 27.7 (no result: KCC2 mod)
COc1cc2c(cc1OC)CN(C(=O)CNS(=O)(=O)c1ccc(C)c(C)c1)CC2	none (no result: KCC2 mod)
CCOC(=O)C1(Cc2cccc(Cl)c2)CCCN(C(=O)c2ccc(COC)s2)C1 (centres undefined)	none (no result: KCC2 mod)
Cc1c(NC(=O)c2ccc(NS(=O)(=O)c3ccccc3)cc2)c(=O)n(-c2ccccc2)n1C	none (no result: KCC2 mod)
Cc1c(C(=O)Oc2cc(N)n(S(C)(=O)=O)n2)cccc1[N+](=O)[O-]	MrgX1 PAM 6.67
COc1ccc(C2=NS(=O)(=O)N(C)C(C(=O)NC3CCCCC3)=C2)cc1OC	none (no result: KCC2 mod)
COC(=O)c1ccc(N2CCN(C)CC2)c(NC(=O)c2sc3ccccc3c2Cl)c1	none (no result: KCC2 mod)
Cc1ccccc1OCC(=O)N/N=C/c1ccc2c(c1)OCCO2	MrgX1 PAM 6.54
Cc1ccc(-c2nc3sc4c(c3c(=O)n2N)CCCC4)cc1	MrgX1 PAM 13.4 (no result: KCC2 mod)
COc1cc2[nH]c(C(=O)N3CCN(c4ccccc4F)CC3)cc2c(OC)c1OC	none (no result: KCC2 mod)
S=c1nc(-c2ccccc2)[nH]n1-c1ccccc1	KCC2 mod 53.3
COc1cc(/C=C/C(=O)OCC(=O)N2CCCc3ccccc32)ccc1OC(F)F	none (no result: KCC2 mod)
Cc1ccc(OCCSc2nc3ccccc3n2CCC(=O)O)cc1	none (no result: KCC2 mod)
Cc1ccccc1CC1(CO)CCCN(Cc2cn[nH]c2-c2ccccc2)C1 (centres undefined)	none (no result: KCC2 mod)
COc1ccc(C(=O)NCCc2cnc[nH]2)cc1OC	none (no result: KCC2 mod)
Cc1cc(C)c2nc(SCC(=O)Nc3cc(C)on3)c(C)cc2c1	none (no result: KCC2 mod)
C/C(=N\NC(=O)c1cc(Cl)ccc1O)c1ccc(Br)s1	KCC2 mod 15
CC(NC(=O)CCCc1nnc2n(C)c(=O)c3sccc3n12)c1ccccc1 (centres undefined)	none (no result: KCC2 mod)
COc1cccc(OCC(O)CNC(=O)c2oc3ccc(C)cc3c2C)c1 (centres undefined)	none (no result: KCC2 mod)
Cc1nnc(SC(=O)N2c3ccccc3Sc3ccccc32)s1	RGS4 pot -7
COc1ccc(C(=O)NCc2ccon2)cc1OC1CCN(C(C)C)CC1	none (no result: KCC2 mod)
CN(Cc1nccn1C)C(=O)CC1C(=O)NCCN1Cc1cccc(Oc2ccccc2)c1 (centres undefined)	MrgX1 antagonist -5.17
Cc1ccc(/C=N/NC(=O)Cc2cccn2C)cc1	MrgX1 PAM 6.7
CCC1CCCCN1C(=S)NC(=O)c1ccc([N+](=O)[O-])cc1 (centres undefined)	KCC2 mod 45.6
Cc1nc(Nc2ccccc2O)c2oc3ccccc3c2n1	none (no result: KCC2 mod)
COc1cccc(/C=N/Nc2nc(N3CCCC3)nc(N3CCCC3)n2)c1O	RGS4 pot -7.7
CCc1ccc(-c2nc(CSCC(=O)N3CCN(c4ccccn4)CC3)c(C)o2)cc1	MrgX1 antagonist -7.1 (no result: KCC2 mod)
CCOC(=O)c1c(C)c(C(=O)N2CCc3ccccc3C2)c(C)n1CC	KCC2 mod -4.6
Cc1ccc(C(=O)N/C(=C\c2ccc(-c3ccc([N+](=O)[O-])cc3)o2)C(=O)NC2CCS(=O)(=O)C2)cc1 (centres undefined)	MrgX1 antagonist -4.95
Clc1ccc(OCCCCN2CCCCC2)cc1	RGS4 pot -7.14 (no result: KCC2 mod)
Cc1cccc(C)c1NC(=O)/C(=C/c1ccco1)c1ccccc1	MrgX1 PAM 12
Cc1ccccc1C(OCCN(C(C)C)C(C)C)c1ccccc1 (centres undefined)	RGS4 pot -8.6
CC(C)(C)c1cc(/C=N/NC(=O)C[n+]2ccccc2)cc(C(C)(C)C)c1O	RGS4 pot -7.04 (no result: KCC2 mod)
C#CCOCCOCCOCCNc1nc(N2CCN(C(=O)CCCCCCCCCCNC(=O)[C@H](CCCCN)n3cc(C[C@@H](C)CC)nn3)CC2)nc(N2CCN(C(=O)CCCCCCCCCCNC(=O)[C@H](CCCN=C(N)N)n3cc(C[C@@H](C)CC)nn3)CC2)n1	MrgX1 agonist 35.4 (no result: RGS4 pot, KCC2 mod, RGS4 inh)
Cc1cccc(N(C(=O)c2snc(C(N)=O)c2N)C(C(=O)NCC2CCCO2)c2cccs2)c1 (centres undefined)	MrgX1 antagonist -4.7
CCCCN(C(=O)CCNC(=O)NC12CC3CC(CC(C3)C1)C2)c1c(N)n(CCC)c(=O)[nH]c1=O	none (no result: KCC2 mod)
O=C(NCCCN1CCOCC1)c1cc(-c2ccc(Cl)s2)nc2ccccc12	MrgX1 antagonist -7.4 (no result: KCC2 mod)
Cc1ccccc1/C=C/c1nc2ccccc2c(=O)n1Cc1ccccc1	RGS4 pot -7.4
CCOc1ccccc1N1C(=O)CC(Nc2ccc(N3CCOCC3)cc2)C1=O (centres undefined)	MrgX1 antagonist -4.53
COc1ccc(CC(=O)NNS(=O)(=O)c2ccccc2)cc1OC	MrgX1 antagonist -8
O=C(Nc1ccon1)c1csc2c1CCCC2	none
CC1(C)[C@@H](O)CC[C@]2(C)C3C(O)C=C4[C@H]5C[C@@](C)(C(=O)O)CC[C@]5(C)CC[C@]4(C)[C@]3(C)CC[C@@H]12 (some centres undefined)	MrgX1 agonist 29
CCOc1ccccc1N1CCN(C(=O)c2cccs2)CC1	none (no result: KCC2 mod)
N=c1sccn1CC(=O)Nc1ccc(Cl)cc1[N+](=O)[O-]	none
Cc1ccc(S(=O)(=O)N2CCOCC2)cc1C(=O)Nc1ccccc1F	none (no result: KCC2 mod)
CC(=O)Nc1ccc(S(=O)(=O)NCc2csc(-c3cccnc3)n2)cc1	KCC2 mod 3.2
C[C@@H](C(=O)Nc1nc(-c2ccccn2)cs1)N1C(=O)C2CCCCC2C1=O (some centres undefined)	none
Cc1c(C(=O)NC(=S)Nc2ccccc2N2CCCC2)cccc1[N+](=O)[O-]	KCC2 mod 12.9
